Measured values: ChEMBL document CHEMBL4152256, “Structure-activity relationship of new antimalarial 1-aryl-3-susbtituted propanol derivatives: Synthesis, preliminary toxicity profiling, parasite life cycle stage studies, target exploration, and targeted delivery” (Eur J Med Chem, 2018)
Calls of active or inactive are those of the source. No cut-off for these calls is given here.

What was measured:
[1] = Genotoxicity in Salmonella typhimurium TA1535 harboring pSK1002 assessed as survival at 0.001 mg/ml in presence of Sprague-Dawley rat liver S9 fraction after by SOS/umu assay relative to control; format: toxicity, organism-based; settings: salmonella enterica subsp. enterica serovar typhimurium, read-out: Survival
[2] = Genotoxicity in Salmonella typhimurium TA1535 harboring pSK1002 assessed as survival at 0.002 mg/ml in presence of Sprague-Dawley rat liver S9 fraction after by SOS/umu assay relative to control; format: toxicity, organism-based; settings: salmonella enterica subsp. enterica serovar typhimurium, read-out: Survival
[3] = Genotoxicity in Salmonella typhimurium TA1535 harboring pSK1002 assessed as umu gene induction at 0.004 mg/ml in absence of Sprague-Dawley rat liver S9 fraction after by SOS/umu assay relative to control; format: toxicity, organism-based; settings: salmonella enterica subsp. enterica serovar typhimurium, read-out: FC
[4] = Solubility of the compound in DSPC:cholesterol:DSPE-PEG2000-Mal:DOPE-Rho lipid mixture at 250 uM; format: physicochemical
How it was run: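 Compound added at 250 µM drug to the initial liposome lipid mixture (10 mM total lipid); precipitation and UV-visible absorbance above 300 nm assessed after encapsulation, removal of unencapsulated material and extraction with 1% w/v SDS in RPMI-A.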

Plasmodium berghei [5] = assay: Antiplasmodial activity against Plasmodium berghei ANKA infected in mouse assessed as mouse survival time at 50 mg/kg/day, po for 4 consecutive days starting from 2 hrs post infection by MSF assay; format: functional
How it was run: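 Swiss male mice (20 ± 2 g) infected i.p. with 10^7 P. berghei ANKA parasitized cells in 0.1 mL 0.9% saline (day 0). Oral dosing began 2 h post-infection and continued daily on days 0–3, five mice per batch. Test drugs were given at 50 mg/kg/day in water:DMSO and chloroquine diphosphate at 3 mg/kg/day; a vehicle control was included. Survival was checked daily, and parasitemia was read on day 4 by modified MSF assay.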

[6] = Genotoxicity in Salmonella typhimurium TA1535 harboring pSK1002 assessed as umu gene induction at 0.001 mg/ml in presence of Sprague-Dawley rat liver S9 fraction after by SOS/umu assay relative to control; format: toxicity, organism-based; settings: salmonella enterica subsp. enterica serovar typhimurium, read-out: FC
[7] = Genotoxicity in Salmonella typhimurium TA1535 harboring pSK1002 assessed as survival at 0.063 mg/ml in absence of Sprague-Dawley rat liver S9 fraction after by SOS/umu assay relative to control; format: toxicity, organism-based; settings: salmonella enterica subsp. enterica serovar typhimurium, read-out: Survival
[8] = Genotoxicity in Salmonella typhimurium TA1535 harboring pSK1002 assessed as survival at 0.25 mg/ml in absence of Sprague-Dawley rat liver S9 fraction after by SOS/umu assay relative to control; format: toxicity, organism-based; settings: salmonella enterica subsp. enterica serovar typhimurium, read-out: Survival
[9] = Genotoxicity in Salmonella typhimurium TA1535 harboring pSK1002 assessed as survival at 0.002 mg/ml in absence of Sprague-Dawley rat liver S9 fraction after by SOS/umu assay relative to control; format: toxicity, organism-based; settings: salmonella enterica subsp. enterica serovar typhimurium, read-out: Survival
Plasmodium berghei [10] = assay: Antiplasmodial activity against GFP-fused Plasmodium berghei sporozoites infected in human HepG2A16 cells treated simultaneously with infection by fluorescence microscopic analysis; format: functional, organism-based
How it was run: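 HepG2-A16 cells (3 × 10^4/well, collagen-coated) infected with PbGFP sporozoites (5 × 10^3 to 1 × 10^4/well) and treated at the same time. Top concentration 10 µg/mL in DMEM, seven serial dilutions. Medium and compound renewed at 3 h and every 24 h. After 40 h at 37 °C: methanol fixation, anti-Plasmodium Hsp70 immunolabeling, Alexa 594 secondary, DAPI; high-content imaging.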

[11] = Genotoxicity in Salmonella typhimurium TA1535 harboring pSK1002 assessed as umu gene induction at 0.008 mg/ml in absence of Sprague-Dawley rat liver S9 fraction after by SOS/umu assay relative to control; format: toxicity, organism-based; settings: salmonella enterica subsp. enterica serovar typhimurium, read-out: FC
Plasmodium berghei [12] = assay: Antiplasmodial activity against Plasmodium berghei ANKA infected in mouse assessed as inhibition of parasitemia at 50 mg/kg/day, po for 4 consecutive days starting from 2 hrs post infection by MSF assay relative to control; format: functional
How it was run: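 Swiss male mice (20 ± 2 g) infected ip with 10^7 P. berghei ANKA parasitized cells (day 0). Five per group dosed orally 2 h after infection and daily on days 0–3. Test compounds at 50 mg/kg/day in water:DMSO; chloroquine diphosphate at 3 mg/kg/day; vehicle controls. Parasitemia measured on day 4 by MSF assay; survival checked daily.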

Plasmodium falciparum [13] = assay: Antiplasmodial activity against Plasmodium falciparum D6 after 72 hrs by MSF assay; format: functional, organism-based; settings: D6, 72 h
How it was run: (§1)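 D6 and C235 strains from the Walter Reed Army Institute of Research were tested by the Malaria SYBR Green-I fluorescence assay.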

[14] = Genotoxicity in Salmonella typhimurium TA1535 harboring pSK1002 assessed as umu gene induction at 0.25 mg/ml in absence of Sprague-Dawley rat liver S9 fraction after by SOS/umu assay relative to control; format: toxicity, organism-based; settings: salmonella enterica subsp. enterica serovar typhimurium, read-out: FC
Plasmodium falciparum [15] = assay: Antiplasmodial activity against multidrug-resistant Plasmodium falciparum C235 after 72 hrs by MSF assay; format: functional, organism-based; settings: C235, 72 h; how it was run: as §1
[16] = Genotoxicity in Salmonella typhimurium TA1535 harboring pSK1002 assessed as umu gene induction at 0.25 mg/ml in presence of Sprague-Dawley rat liver S9 fraction after by SOS/umu assay relative to control; format: toxicity, organism-based; settings: salmonella enterica subsp. enterica serovar typhimurium, read-out: FC
[17] = Genotoxicity in Salmonella typhimurium TA1535 harboring pSK1002 assessed as survival at 0.25 mg/ml in presence of Sprague-Dawley rat liver S9 fraction after by SOS/umu assay relative to control; format: toxicity, organism-based; settings: salmonella enterica subsp. enterica serovar typhimurium, read-out: Survival
[18] = Genotoxicity in Salmonella typhimurium TA1535 harboring pSK1002 assessed as survival at 0.5 mg/ml in absence of Sprague-Dawley rat liver S9 fraction after by SOS/umu assay relative to control; format: toxicity, organism-based; settings: salmonella enterica subsp. enterica serovar typhimurium, read-out: Survival
[19] = Genotoxicity in Salmonella typhimurium TA1535 harboring pSK1002 assessed as survival at 0.5 mg/ml in presence of Sprague-Dawley rat liver S9 fraction after by SOS/umu assay relative to control; format: toxicity, organism-based; settings: salmonella enterica subsp. enterica serovar typhimurium, read-out: Survival
[20] = Genotoxicity in Salmonella typhimurium TA1535 harboring pSK1002 assessed as umu gene induction at 0.5 mg/ml in absence of Sprague-Dawley rat liver S9 fraction after by SOS/umu assay relative to control; format: toxicity, organism-based; settings: salmonella enterica subsp. enterica serovar typhimurium, read-out: FC
[21] = Genotoxicity in Salmonella typhimurium TA1535 harboring pSK1002 assessed as umu gene induction at 0.5 mg/ml in presence of Sprague-Dawley rat liver S9 fraction after by SOS/umu assay relative to control; format: toxicity, organism-based; settings: salmonella enterica subsp. enterica serovar typhimurium, read-out: FC
Plasmodium falciparum [22] = assay: Antiplasmodial activity against Plasmodium falciparum FCR-3 sporozoites infected in human primary hepatocytes treated simultaneously with infection by DAPI staining based HCS analysis; format: functional, organism-based, FCR-3/Gambia
[23] = Plasmodium berghei, HepG2A16, read-out: IC50

SMILES | viability at 0.001 mg/ml [1] | viability at 0.002 mg/ml [2] | fold induction at 0.004 mg/ml [3] | solubility [4] | MSD (Plasmodium berghei [5]) | fold induction at 0.001 mg/ml [6] | viability at 0.063 mg/ml [7] | viability at 0.25 mg/ml [8] | viability at 0.002 mg/ml [9] | IC50 (Plasmodium berghei [10]) | fold induction at 0.008 mg/ml [11] | inhibition in vivo at 50 mg/kg/day (Plasmodium berghei [12]) | IC50 (Plasmodium falciparum [13]) | fold induction at 0.25 mg/ml [14] | IC50 (Plasmodium falciparum [15]) | fold induction at 0.25 mg/ml [16] | viability at 0.25 mg/ml [17] | viability at 0.5 mg/ml [18] | viability at 0.5 mg/ml [19] | fold induction at 0.5 mg/ml [20] | further results
COc1ccccc1N1CCN(CCC(O)c2ccc(F)cc2)CC1 (stereo in doubt; 66) | 91.6% | 80.7% | 1.1 | Insoluble | 12 days | 1.3 | 108% | 98.8% | 114% | Not Active | 1 | 96.4% | 6320 nM | 1.1 | 7260 nM | 1 | 90.4% | – | – | – | –
OC(CCN1CCN(c2ccc(F)cc2)CC1)c1ccc(F)c2ccccc12 (stereo not drawn) | 101% | 100% | 0.8 | – | – | 0.9 | 118% | 51.2% | 110% | – | 0.5 | – | – | 1.1 | – | 0.9 | 66.2% | 196% | 112% | 0.6 | fold induction at 0.5 mg/ml [21]: 1.2
Oc1ccc(C(O)CCN2CC=C(c3ccc(F)cc3)CC2)cc1 (stereo not drawn) | 102% | 112% | 1 | – | – | 0.5 | 123% | – | 98.6% | Not Active | 1.1 | – | – | – | – | – | – | – | – | – | –
Nc1ccc(N2CCC(NCCC(O)c3ccc(F)c4ccccc34)CC2)c(C(F)(F)F)c1 (stereo not drawn) | 119% | 116% | 0.8 | – | 3 days | 0.6 | 27.7% | 48% | 150% | – | 1 | – | – | 0.2 | – | 0.1 | 118% | 68.2% | 118% | 0.1 | fold induction at 0.5 mg/ml [21]: 0.1
COc1ccccc1N1CCN(CCC(O)c2ccc(F)c3ccccc23)CC1 (stereo not drawn) | 112% | 102% | 1.1 | Insoluble | 10 days | 0.9 | 61.5% | 147% | 65.2% | Not Active | 1.3 | ≤ 50% | 280 nM | 0.3 | 410 nM | 0.4 | 115% | – | – | – | –
OC(CCN1CC=C(c2ccc(F)cc2)CC1)c1ccc2c(c1)OCO2 (stereo not drawn) | 111% | 108% | 0.8 | – | – | 0.7 | 96.6% | 128% | 122% | Not Active | 0.7 | – | – | 0.7 | – | 1 | 96% | 81.4% | 87.1% | 0.9 | fold induction at 0.5 mg/ml [21]: 0.9
OC(CCN1CCN(C(c2ccccc2)c2ccccc2)CC1)c1ccc(F)c2ccccc12 (stereo not drawn) | 108% | 114% | 1.3 | Insoluble | 9 days | 0.9 | 141% | – | 77.8% | – | 1.4 | – | 100 nM | – | 170 nM | – | – | – | – | – | IC50 (Plasmodium berghei [10]; [23]): 5420 nM; inhibition (Plasmodium berghei [12]): inactive; IC50 (Plasmodium falciparum [22]): Not Active
N#Cc1ccc(C(O)CCN2CC=C(c3ccc(F)cc3)CC2)cc1 (stereo not drawn) | 104% | 97.8% | 0.9 | – | – | 1.1 | 82.3% | 75.8% | 103% | – | 1.1 | – | – | 1.2 | – | 1.1 | 95.1% | 66.5% | 99.1% | 1.2 | fold induction at 0.5 mg/ml [21]: 0.9
COc1ccccc1C1=CCN(CCC(O)c2ccc(F)c3ccccc23)CC1 (stereo not drawn) | 106% | 101% | 0.9 | Insoluble | – | 0.8 | 90.7% | 233% | 86.6% | Not Active | 0.8 | – | 150 nM | 0.1 | 230 nM | 0.2 | 182% | – | – | – | –
N#Cc1ccc(N2CCC(NCCC(O)c3ccc(F)c4ccccc34)CC2)c(Cl)c1 (stereo not drawn) | 154% | 148% | 1 | – | 10 days | 0.9 | 55.4% | – | 117% | – | 0.8 | ≤ 50% | 120 nM | – | 170 nM | – | – | – | – | – | IC50 (Plasmodium berghei [10]; [23]): 3410 nM; IC50 (Plasmodium falciparum [22]): Not Active
OC(CCN1CCN(C(c2ccccc2)c2ccccc2)CC1)c1ccc(F)c(F)c1 (stereo not drawn) | 98.5% | 92.2% | 1 | Insoluble | 9 days | 0.6 | 28% | – | 104% | Not Active | 1.2 | – | – | – | – | – | – | – | – | – | inhibition (Plasmodium berghei [12]): inactive
N#Cc1ccc(N2CCC(NCCC(O)c3ccc(F)c4ccccc34)CC2)c(Br)c1 (stereo not drawn) | 87.2% | 65.3% | 1.4 | – | 10 days | 0.9 | 42.6% | – | 106% | – | 2.2 | ≤ 50% | 120 nM | – | 150 nM | – | – | – | – | – | –
